Test results from ChEMBL document CHEMBL1149761, “New triazole and triazolothiadiazine derivatives as possible antimicrobial agents” (2008).
≈ marks a conversion by molar mass, not a printed value.

How the values were obtained:
[1] = test system: Micrococcus luteus; assay: Antibacterial activity against Micrococcus luteus NRLL B-4375 by microdilution broth susceptibility assay; type: functional
[2] = test system: Bacillus cereus; assay: Antibacterial activity against Bacillus cereus NRRL B-3711 by microdilution broth susceptibility assay; type: functional
[3] = test system: Proteus vulgaris; assay: Antibacterial activity against Proteus vulgaris NRRL B-123 by microdilution broth susceptibility assay; type: functional
[4] = test system: Salmonella typhimurium; assay: Antibacterial activity against Salmonella Typhimurium NRRL B-4420 by microdilution broth susceptibility assay; type: functional, Salmonella enterica subsp. enterica serovar Typhimurium; details: Salmonella enterica
[5] = test system: Staphylococcus aureus; assay: Antibacterial activity against Staphylococcus aureus NRRL B-767 by microdilution broth susceptibility assay; type: functional
[6] = test system: Escherichia coli; assay: Antibacterial activity against Escherichia coli NRRL B-3704 by microdilution broth susceptibility assay; type: functional
[7] = test system: Candida albicans; assay: Antifungal activity against Candida albicans isolate by broth dilution antifungal susceptibility test; type: functional
Summary of the method: (§1)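 Clinical Candida isolates obtained from Osmangazi University, Faculty of Medicine. Tested by the microbroth dilution method alongside bacterial strains.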

[8] = test system: Nakaseomyces glabratus; assay: Antifungal activity against Candida glabrata isolate by broth dilution antifungal susceptibility test; type: functional; summary of the method: as §1

Compound	MIC [1]	MIC [2]	MIC [3]	MIC [4]	MIC [5]	MIC [6]	MIC [7]	MIC [8]
S=c1[nH]nc(Cc2c[nH]c3ccccc23)n1/N=C/c1ccccc1	250 µg/mL (≈ 750 µM)	250 µg/mL (≈ 750 µM)	62.5 µg/mL (≈ 187 µM)	62.5 µg/mL (≈ 187 µM)	125 µg/mL (≈ 375 µM)	125 µg/mL (≈ 375 µM)	125 µg/mL (≈ 375 µM)	125 µg/mL (≈ 375 µM)
CN(C)c1ccc(/C=N/n2c(Cc3c[nH]c4ccccc34)n[nH]c2=S)cc1	125 µg/mL (≈ 332 µM)	125 µg/mL (≈ 332 µM)	125 µg/mL (≈ 332 µM)	62.5 µg/mL (≈ 166 µM)	250 µg/mL (≈ 664 µM)	125 µg/mL (≈ 332 µM)	250 µg/mL (≈ 664 µM)	250 µg/mL (≈ 664 µM)
CN(C)c1ccc(C2=Nn3c(Cc4c[nH]c5ccccc45)nnc3SC2)cc1	62.5 µg/mL (≈ 161 µM)	125 µg/mL (≈ 322 µM)	125 µg/mL (≈ 322 µM)	12.5 µg/mL (≈ 32.2 µM)	250 µg/mL (≈ 644 µM)	125 µg/mL (≈ 322 µM)	125 µg/mL (≈ 322 µM)	250 µg/mL (≈ 644 µM)
S=c1[nH]nc(Cc2c[nH]c3ccccc23)n1/N=C/c1ccc(Cl)cc1	62.5 µg/mL (≈ 170 µM)	250 µg/mL (≈ 680 µM)	125 µg/mL (≈ 340 µM)	62.5 µg/mL (≈ 170 µM)	125 µg/mL (≈ 340 µM)	125 µg/mL (≈ 340 µM)	125 µg/mL (≈ 340 µM)	250 µg/mL (≈ 680 µM)
CC(=O)N1CCN(c2ccc(OCC3COC(Cn4ccnc4)(c4ccc(Cl)cc4Cl)O3)cc2)CC1 (stereo not drawn) [KETOCONAZOLE]							62.5 µg/mL (≈ 118 µM)	62.5 µg/mL (≈ 118 µM)

Further molecules by falling MIC [1], results first:

MIC [1]	MIC [2]	MIC [3]	MIC [4]	MIC [5]	MIC [6]	MIC [7]	MIC [8]	Compound
125 µg/mL (≈ 320 µM)	250 µg/mL (≈ 640 µM)	125 µg/mL (≈ 320 µM)	250 µg/mL (≈ 640 µM)	125 µg/mL (≈ 320 µM)	125 µg/mL (≈ 320 µM)	125 µg/mL (≈ 320 µM)	125 µg/mL (≈ 320 µM)	O=[N+]([O-])c1ccc(C2=Nn3c(Cc4c[nH]c5ccccc45)nnc3SC2)cc1
125 µg/mL (≈ 330 µM)	250 µg/mL (≈ 661 µM)	125 µg/mL (≈ 330 µM)	125 µg/mL (≈ 330 µM)	250 µg/mL (≈ 661 µM)	125 µg/mL (≈ 330 µM)	125 µg/mL (≈ 330 µM)	125 µg/mL (≈ 330 µM)	O=[N+]([O-])c1ccc(/C=N/n2c(Cc3c[nH]c4ccccc34)n[nH]c2=S)cc1
62.5 µg/mL (≈ 174 µM)	250 µg/mL (≈ 695 µM)	125 µg/mL (≈ 348 µM)	62.5 µg/mL (≈ 174 µM)	125 µg/mL (≈ 348 µM)	125 µg/mL (≈ 348 µM)	250 µg/mL (≈ 695 µM)	62.5 µg/mL (≈ 174 µM)	Cc1ccc(C2=Nn3c(Cc4c[nH]c5ccccc45)nnc3SC2)cc1
62.5 µg/mL (≈ 181 µM)	125 µg/mL (≈ 362 µM)	62.5 µg/mL (≈ 181 µM)	62.5 µg/mL (≈ 181 µM)	62.5 µg/mL (≈ 181 µM)	250 µg/mL (≈ 724 µM)	125 µg/mL (≈ 362 µM)	125 µg/mL (≈ 362 µM)	c1ccc(C2=Nn3c(Cc4c[nH]c5ccccc45)nnc3SC2)cc1
62.5 µg/mL (≈ 165 µM)	125 µg/mL (≈ 329 µM)	250 µg/mL (≈ 658 µM)	125 µg/mL (≈ 329 µM)	125 µg/mL (≈ 329 µM)	125 µg/mL (≈ 329 µM)	125 µg/mL (≈ 329 µM)	250 µg/mL (≈ 658 µM)	Clc1ccc(C2=Nn3c(Cc4c[nH]c5ccccc45)nnc3SC2)cc1
62.5 µg/mL (≈ 180 µM)	125 µg/mL (≈ 360 µM)	62.5 µg/mL (≈ 180 µM)	125 µg/mL (≈ 360 µM)	125 µg/mL (≈ 360 µM)	250 µg/mL (≈ 720 µM)	250 µg/mL (≈ 720 µM)	125 µg/mL (≈ 360 µM)	Cc1ccc(/C=N/n2c(Cc3c[nH]c4ccccc34)n[nH]c2=S)cc1
1.95 µg/mL (≈ 6.03 µM)	125 µg/mL (≈ 387 µM)	0.97 µg/mL (≈ 3 µM)	0.97 µg/mL (≈ 3 µM)	62.5 µg/mL (≈ 193 µM)	62.5 µg/mL (≈ 193 µM)			O=C(N[C@H](CO)[C@H](O)c1ccc([N+](=O)[O-])cc1)C(Cl)Cl [CHLORAMPHENICOL]
